# Measured values: ChEMBL document CHEMBL3352152, “Indolylmethylene benzo[h]thiazolo[2,3-b]quinazolinones: synthesis, characterization and evaluation of anticancer and antimicrobial activities” (Bioorg Med Chem Lett, 2014)
# Experiments:
# Candida albicans [1] = assay: Antifungal activity against Candida albicans MTCC 183 at 150 ug/ml after 48 hrs by agar well diffusion method; type: functional; details: MTCC 183, 48 h, read-out: IZ
# Procedure, shortened: (§1)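 Antifungal screen by agar well diffusion against C. albicans, C. glabrata, A. niger and A. parasiticus. Clotrimazole was the standard drug. Activity was recorded as zone of inhibition (ZOI, mm).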
# Nakaseomyces glabratus [2] = assay: Antifungal activity against Candida glabrata MTCC3019 at 150 ug/ml after 48 hrs by agar well diffusion method; type: functional; details: MTCC3019, 48 h, read-out: IZ; procedure, shortened: as §1
# Aspergillus niger [3] = assay: Antifungal activity against Aspergillus niger MTCC 282 at 150 ug/ml after 48 hrs by agar well diffusion method; type: functional; details: MTCC 282, 48 h, read-out: IZ; procedure, shortened: as §1
# Aspergillus parasiticus [4] = assay: Antifungal activity against Aspergillus parasiticus MTCC 8850 at 150 ug/ml after 48 hrs by agar well diffusion method; type: functional; details: MTCC 8850, 48 h, read-out: IZ; procedure, shortened: as §1
# MCF7 = assay: Anticancer activity against human MCF7 cells assessed as cell viability after 48 hrs by MTT microcultured tetrazolium assay; type: functional, cell-based; details: MCF7, 48 h
# Procedure, shortened: (§2)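 MTT-microcultured tetrazolium viability read-out in MCF-7 and HepG2 cells exposed to test samples. Surviving fraction was plotted against drug concentration to give survival curves, and IC50 was taken from these curves.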
# HepG2 = assay: Anticancer activity against human HepG2 cells assessed as cell viability after 48 hrs by MTT microcultured tetrazolium assay; type: functional, cell-based; details: HepG2, 48 h; procedure, shortened: as §2
# Staphylococcus aureus [5] = assay: Antibacterial activity against Staphylococcus aureus MTCC 96 at 150 ug/ml after 24 hrs by agar well diffusion assay; type: functional; details: MTCC 96, 24 h, read-out: IZ
# Procedure, shortened: (§3)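 Agar well diffusion screen against the two Gram-positive strains (S. aureus, S. pyogenes) and the two Gram-negative strains (P. aeruginosa, K. pneumoniae). Streptomycin was the reference drug. Activity was read as zone of inhibition (mm).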
# Streptococcus pyogenes [6] = assay: Antibacterial activity against Streptococcus pyogenes MTCC 1926 at 150 ug/ml after 24 hrs by agar well diffusion assay; type: functional; details: MTCC 1926, 24 h, read-out: IZ; procedure, shortened: as §3
# Klebsiella pneumoniae [7] = assay: Antibacterial activity against Klebsiella pneumoniae MTCC 109 at 150 ug/ml after 24 hrs by agar well diffusion assay; type: functional; details: MTCC 109, 24 h, read-out: IZ; procedure, shortened: as §3
# Pseudomonas aeruginosa [8] = assay: Antibacterial activity against Pseudomonas aeruginosa MTCC 4673 at 150 ug/ml after 24 hrs by agar well diffusion assay; type: functional; details: MTCC 4673, 24 h, read-out: IZ; procedure, shortened: as §3
# Candida albicans [9] = assay: Antifungal activity against Candida albicans MTCC 183 at 30 ug/ml after 48 hrs by agar well diffusion method; type: functional; details: MTCC 183, 48 h, read-out: IZ; procedure, shortened: as §1
# Nakaseomyces glabratus [10] = assay: Antifungal activity against Candida glabrata MTCC3019 at 30 ug/ml after 48 hrs by agar well diffusion method; type: functional; details: MTCC3019, 48 h, read-out: IZ; procedure, shortened: as §1
# Aspergillus niger [11] = assay: Antifungal activity against Aspergillus niger MTCC 282 at 30 ug/ml after 48 hrs by agar well diffusion method; type: functional; details: MTCC 282, 48 h, read-out: IZ; procedure, shortened: as §1
# Aspergillus parasiticus [12] = assay: Antifungal activity against Aspergillus parasiticus MTCC 8850 at 30 ug/ml after 48 hrs by agar well diffusion method; type: functional; details: MTCC 8850, 48 h, read-out: IZ; procedure, shortened: as §1
# Staphylococcus aureus [13] = assay: Antibacterial activity against Staphylococcus aureus MTCC 96 at 30 ug/ml after 24 hrs by agar well diffusion assay; type: functional; details: MTCC 96, 24 h, read-out: IZ
# Procedure, shortened: (§4)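 Agar well diffusion screen run in vitro against a bacterial panel: S. aureus and S. pyogenes (Gram-positive), P. aeruginosa and K. pneumoniae (Gram-negative). Streptomycin served as the reference standard drug.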
# Streptococcus pyogenes [14] = assay: Antibacterial activity against Streptococcus pyogenes MTCC 1926 at 30 ug/ml after 24 hrs by agar well diffusion assay; type: functional; details: MTCC 1926, 24 h, read-out: IZ; procedure, shortened: as §3
# Klebsiella pneumoniae [15] = assay: Antibacterial activity against Klebsiella pneumoniae MTCC 109 at 30 ug/ml after 24 hrs by agar well diffusion assay; type: functional; details: MTCC 109, 24 h, read-out: IZ; procedure, shortened: as §4
# Pseudomonas aeruginosa [16] = assay: Antibacterial activity against Pseudomonas aeruginosa MTCC 4673 at 30 ug/ml after 24 hrs by agar well diffusion assay; type: functional; details: MTCC 4673, 24 h, read-out: IZ; procedure, shortened: as §3
Structure (SMILES),IC50 (MCF7),IC50 (HepG2),zone of inhibition at 150 µg/mL (Candida albicans [1]),zone of inhibition at 150 µg/mL (Nakaseomyces glabratus [2]),zone of inhibition at 150 µg/mL (Aspergillus niger [3]),zone of inhibition at 150 µg/mL (Aspergillus parasiticus [4]),zone of inhibition at 150 µg/mL (Staphylococcus aureus [5]),zone of inhibition at 150 µg/mL (Streptococcus pyogenes [6]),zone of inhibition at 150 µg/mL (Klebsiella pneumoniae [7]),zone of inhibition at 150 µg/mL (Pseudomonas aeruginosa [8]),zone of inhibition at 30 µg/mL (Candida albicans [9]),zone of inhibition at 30 µg/mL (Nakaseomyces glabratus [10]),zone of inhibition at 30 µg/mL (Aspergillus niger [11]),zone of inhibition at 30 µg/mL (Aspergillus parasiticus [12]),zone of inhibition at 30 µg/mL (Staphylococcus aureus [13]),zone of inhibition at 30 µg/mL (Streptococcus pyogenes [14]),zone of inhibition at 30 µg/mL (Klebsiella pneumoniae [15]),zone of inhibition at 30 µg/mL (Pseudomonas aeruginosa [16])
COc1ccc2c(c1)CCC1=C2N=c2s/c(=C\c3c[nH]c4ccc(OC)cc34)c(=O)n2C1c1ccc(F)cc1 (stereo not drawn),193 µM,86.8 µM,8 mm,10 mm,10 mm,10 mm,8 mm,8 mm,15 mm,8 mm,,,,,,,,
COc1ccc2c(c1)CCC1=C2N=c2s/c(=C\c3c[nH]c4ccccc34)c(=O)n2C1c1ccc(F)cc1 (stereo not drawn),67.3 µM,25.8 µM,8 mm,8 mm,10 mm,10 mm,21 mm,8 mm,17 mm,21 mm,,,,,,,,
Clc1ccccc1C(c1ccccc1)(c1ccccc1)n1ccnc1 [CLOTRIMAZOLE],,,,,,,,,,,24 mm,22 mm,20 mm,20 mm,,,,
CN[C@@H]1[C@H](O[C@H]2[C@H](O[C@H]3[C@H](O)[C@@H](O)[C@H](N=C(N)N)[C@@H](O)[C@@H]3N=C(N)N)O[C@@H](C)[C@]2(O)C=O)O[C@@H](CO)[C@H](O)[C@H]1O [STREPTOMYCIN],,,,,,,,,,,,,,,22 mm,21 mm,22 mm,20 mm

# Continued, in another order:
IC50 (MCF7),IC50 (HepG2),Structure (SMILES),zone of inhibition at 150 µg/mL (Candida albicans [1]),zone of inhibition at 150 µg/mL (Nakaseomyces glabratus [2]),zone of inhibition at 150 µg/mL (Aspergillus niger [3]),zone of inhibition at 150 µg/mL (Aspergillus parasiticus [4]),zone of inhibition at 150 µg/mL (Staphylococcus aureus [5]),zone of inhibition at 150 µg/mL (Streptococcus pyogenes [6]),zone of inhibition at 150 µg/mL (Klebsiella pneumoniae [7]),zone of inhibition at 150 µg/mL (Pseudomonas aeruginosa [8]),zone of inhibition at 30 µg/mL (Candida albicans [9]),zone of inhibition at 30 µg/mL (Nakaseomyces glabratus [10]),zone of inhibition at 30 µg/mL (Aspergillus niger [11]),zone of inhibition at 30 µg/mL (Aspergillus parasiticus [12]),zone of inhibition at 30 µg/mL (Staphylococcus aureus [13]),zone of inhibition at 30 µg/mL (Streptococcus pyogenes [14]),zone of inhibition at 30 µg/mL (Klebsiella pneumoniae [15]),zone of inhibition at 30 µg/mL (Pseudomonas aeruginosa [16])
> 200 µM,199 µM,O=c1/c(=C/c2c[nH]c3ccccc23)sc2n1C(c1cccc([N+](=O)[O-])c1)C1=C(N=2)c2ccccc2CC1 (stereo not drawn),8 mm,10 mm,12 mm,12 mm,8 mm,8 mm,8 mm,8 mm,,,,,,,,
8.96 µM,22.1 µM,COc1ccc2c(c1)CCC1=C2N=c2s/c(=C\c3c[nH]c4ccc(Br)cc34)c(=O)n2C1c1ccc(F)cc1 (stereo not drawn),8 mm,10 mm,8 mm,8 mm,22 mm,8 mm,18 mm,22 mm,,,,,,,,
82.4 µM,73.8 µM,COc1ccc2c(c1)CCC1=C2N=c2s/c(=C\c3c(C)[nH]c4ccccc34)c(=O)n2C1c1ccc(F)cc1 (stereo not drawn),8 mm,8 mm,12 mm,8 mm,13 mm,8 mm,16 mm,13 mm,,,,,,,,
